Ecoli rRNA inh: inhibits bacterial ribosomal RNA function over humanized ribosomes; E. coli WT GFP vs humanized-ribosome RFP mutants, fluorescence, 24 h; hits give low values; DMSO median 0, no signal -100; 350,000 tested, 1.6% active; GFP signal change (wild-type ribosome), % (concentration not given with the values);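 active = significant combined selectivity score with lowered wild-type GFP, culture density cut under 30%, mutant RFP and density less affected; inactive = any of these conditions unmet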
RAD52 anneal inh: blocks human RAD52 DNA annealing; recombinant RAD52 DNA annealing, FRET fluorescence; P43351; 360,000 tested, 0.46% active; inhibition, % at 18.7 µM;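 active = every replicate showing at least 50% inhibition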
PglD inh: inhibitors of Campylobacter jejuni PglD acetyltransferase. purified PglD enzyme, DTNB colorimetric CoA detection. inhibition, % at 12.5 µM. 360,000 tested, 0.098% active. AID 602405; in the data active = inhibition above about 16%, passing the limit was not always enough
Xi reactivation: activators of X-chromosome reactivation in mouse fibroblasts. XiGFP mouse fibroblasts, % GFP-positive cells imaging, 3 d; cells co-treated with 5-aza-dC sensitizer; scaled so ellipticine positive control = 100%. activation, % at 7.58 µM. 360,000 tested, 0.055% active. AID 743238;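 active = mean normalized replicate activation at least 10% and every replicate at or above 10%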;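 note: 0% = median of on-plate neutral control wells and 100% = ellipticine 6 µM median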
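Material: SV40-immortalized XiGFP fibroblast cells, line 68-5-11 | Buffer or medium: DMEM containing 5-aza-dC | Dosing: One concentration, pinned | Times: 3 d treatment, 15 min room-temperature fixation | Controls: Ellipticine 6 µM positive control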
E-selectin induc: E-selectin induction on HUVECs. P16581. HUVEC E-selectin immunofluorescence imaging; normalized: neutral wells 0, TNF-alpha wells 100. activation, % at 7.58 µM. 260,000 tested, 0.37% active. AID 686992;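 active = mean E-selectin-positive cell signal at least 10% of the positive control, reached in at least 60% of replicates, without over 20% cell loss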
Target sequence (P16581 whole entry, looked up): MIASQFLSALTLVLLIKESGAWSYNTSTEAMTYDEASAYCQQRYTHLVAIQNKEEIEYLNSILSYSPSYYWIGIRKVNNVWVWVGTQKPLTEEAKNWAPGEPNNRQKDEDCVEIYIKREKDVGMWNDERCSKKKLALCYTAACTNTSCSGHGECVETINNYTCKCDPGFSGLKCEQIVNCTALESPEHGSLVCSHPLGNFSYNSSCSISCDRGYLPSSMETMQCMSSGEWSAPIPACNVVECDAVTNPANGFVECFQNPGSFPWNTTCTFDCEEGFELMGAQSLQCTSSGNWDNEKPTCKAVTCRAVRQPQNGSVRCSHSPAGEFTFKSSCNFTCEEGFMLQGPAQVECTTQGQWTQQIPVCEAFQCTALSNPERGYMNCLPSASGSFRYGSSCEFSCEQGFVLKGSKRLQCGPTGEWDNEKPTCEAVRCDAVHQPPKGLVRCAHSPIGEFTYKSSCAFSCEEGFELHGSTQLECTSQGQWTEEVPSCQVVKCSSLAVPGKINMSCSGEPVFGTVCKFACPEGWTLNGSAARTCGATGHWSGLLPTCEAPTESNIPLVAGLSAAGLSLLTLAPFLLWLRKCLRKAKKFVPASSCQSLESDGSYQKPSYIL
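System: HUVEC / Compound: single concentration / Signal: immunofluorescence imaging / Read-out: percent E-selectin-positive cells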
RAD54 inh: inhibitors of human RAD54 branch migration; 360,000 tested, 0.14% active; Q92698; inhibition, % at 10.4 µM; RAD54 Holliday junction branch migration, FAM/BHQ fluorescence;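 active = mean normalized replicate activity at least 40 and at least half of replicates scoring 40 or more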;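 note: 0% = median of neutral control wells and 100% = median of positive control wells; inhibitors cause a drop in the FAM fluorescence signal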
Starred values were filed as active, the others as inactive; . = no result given; ! = a repeat was not active. Most compounds without a hit are left out; they make up all but 2% or so of the library.

SMILES	Ecoli rRNA inh	RAD52 anneal inh	PglD inh	Xi reactivation	E-selectin induc	RAD54 inh
CCOc1ccccc1N1CCN(C(=O)c2ccc3[nH]c4c(c3c2)CCCC4)CC1	-27*	-13	1	0	-1	-1
C[C@H]1CN([C@@H](C)CO)C(=O)Cc2cc(NC(=O)Cc3ccccc3)ccc2O[C@H]1CN(C)C(=O)Nc1cccc2ccccc12	-3	28	2	0	12	3
Cc1cc2ccccc2cc1C(=O)c1ccccc1	-2	-6	3	0	0	-3
CC(C)Oc1cccc(C(=O)C2CCCN(C(=O)c3cc(C4CC4)[nH]n3)C2)c1 (stereo unspecified)	-5	-7	12	0	.	5
CN(Cc1c(C(=O)N/N=C/c2ccccc2)nnn1-c1nonc1N)c1ccccc1	-27*	-5	2	0	.	0
CCCCCCN1C[C@H](O)[C@@H](n2cc(C3CC3)nn2)C[C@@H]1c1ccccc1	-16*	-17	-1	0	.	-2
Nc1c2c(nc3cccc(Cl)c13)N(c1ccccc1)CC2	4	-22	.	0	0	.
CCOC(=O)c1ccc(NC(=O)Cn2nnc(-c3ccccc3C)n2)cc1	.	.	1	.	.	7
COc1cccc([C@@H]2CC=C(C(=O)O)[C@H](c3ccc(C)cc3)N2S(=O)(=O)c2ccc(C)cc2)c1	-19*	-9	-6	0	.	-15
Cc1ccccc1OCCNC(=O)CNC(=O)c1ccccc1O	-27*	-2	2	.	.	0
Nc1nc(N)c(C=Nc2ccc(Br)cc2)c(Nc2ccc(Br)cc2)n1	-25*	-12	-2	0	.	2
CN1CCN(C(=O)C[C@H]2CC[C@@H]3[C@H](COC[C@H](O)CN3C(=O)Nc3cc(Cl)cc(Cl)c3)O2)CC1	-30	13	3	0	0	11
CCS(=O)(=O)N1CC2(CN(Cc3cccc(Cl)c3)[C@H](CO)c3c2c2ccc(OC)cc2n3C)C1	-9	11	.	0	0	.
O=C(c1ccc(F)cc1)N1C[C@@H]2N[C@H](C1)C2c1ccc(/C=C/c2ccccc2)cc1 (stereo partly specified)	-62	65*	.	0	0	.
CCC(=O)Nc1ccc2c(c1)C(=O)N(C)C[C@@H](OC)[C@@H](C)CN(C(=O)C1CCC1)[C@H](C)CO2	1	-13	1	0	0	-5
Cc1ccc(S(=O)(=O)N(C)C[C@H]2Oc3ccc(NC(=O)CCCN(C)C)cc3C(=O)N([C@H](C)CO)C[C@H]2C)cc1	-2	0	2	-1	282*	21
Cn1c(C(=O)NCCN2CCOCC2)cc2c(=O)n(C)c3ccccc3c21	-7	3	1	0	.	34
CCCCCCCCCCCCCCCCn1cc[n+](C)c1	-62	83*	.	0	.	.
O=C(NCc1ccccc1)C1CCN(S(=O)(=O)c2cc([N+](=O)[O-])ccc2Cl)CC1	0	-3	.	0	.	.
Cc1noc(C)c1NC(=O)N(C)C[C@H]1Oc2cc(C#CCC3CCCC3)ccc2S(=O)(=O)N([C@@H](C)CO)C[C@@H]1C	2	5	1	-1	0	-3
COC(=O)c1sccc1NC(=O)NC1CCCCC1	-1	-14	.	0	1	.
O=C(C[C@H]1CC[C@@H]2[C@H](COC[C@@H](O)CN2S(=O)(=O)c2ccccc2)O1)NCC1CCCCC1	.	94*	-5	.	.	-3
O=[N+]([O-])c1ccc(N/N=C/c2sc(N3CCOCC3)nc2-c2ccccc2)c(S(=O)(=O)Nc2ccc(Cl)cc2)c1	-6	-23	.	87*	.	.
COc1ccc(NC(=O)N2CCC3(CC2)CN(C(C)=O)[C@H](CO)c2[nH]c4cc(OC)ccc4c23)cc1	-3	-1	.	0	0	.
CCN1[C@@H]2c3ccc(C4=CCCCC4)c(=O)n3C[C@@H]2[C@@H](CO)[C@@H]1C(=O)NCc1ccccn1	0	-11	5	0	0	-6
SMILES	Ecoli rRNA inh	RAD52 anneal inh	PglD inh	Xi reactivation	E-selectin induc	RAD54 inh
O=C(C1CCCC1)N1CC(=O)N2[C@@H](CO)[C@@H](c3ccc(-c4ccccc4F)cc3)[C@@H]2C1	-1	-4	.	0	1	.
CN1c2ccc(Br)cc2[C@@H]2[C@@H](CCN2C(=O)c2ccc(F)cc2)[C@@H]1CO	-15	-7	-2	0	0	-16
Cc1ccc(N(CC(=O)NC(C)c2ccccc2)S(=O)(=O)c2c(C)n[nH]c2C)cc1 (stereo unspecified)	-17	-5	-3	0	3	0
O=C(Nc1ccccc1C(=O)NCCCN1CCOCC1)c1ccc(F)cc1F	3	-20	-4	0	0	7
CCOc1ccc(NCC(=O)Nc2ccc(Cl)cc2C)cc1	.	.	1	.	.	10
CCN(c1ccccc1)S(=O)(=O)c1ccc(Cl)nc1	5	-9	.	0	-4	.
O=C(Nc1nc2ccc(F)cc2s1)c1ccc([N+](=O)[O-])o1	-26*	3	-4	0	0	-5
CN(C)C(=O)C[C@H]1CC[C@H]2[C@@H](COc3ccc(NC(=O)C4CCC4)cc3C(=O)N2C)O1	3	-5	.	0	0	.
COc1ccc(C#Cc2ccc3c(c2)[C@@H]2[C@@H](CCN2S(=O)(=O)c2cccc(OC)c2)[C@@H](CO)N3C)cc1	-1	67*	1	0	0	5
C/C(=N\S(=O)(=O)c1ccc(C)cc1)N1CCN(S(=O)(=O)c2ccccc2)C1C(C)C (stereo unspecified)	-27*	-7	-1	.	.	1
COc1cccc(-c2ccc(C3[C@H]4CNC[C@@H]3N4S(=O)(=O)c3cccc(Cl)c3)cc2)c1 (stereo partly specified)	-57	53*	.	0	-1	.
O=C(/C=C/c1ccccc1[N+](=O)[O-])N1CCN(c2ccc(F)cc2)CC1	-30*	-8	0	0	.	0
Clc1ccccc1N1CCN(Cc2c[nH]c3ccccc23)CC1	-45*	7	6	0	.	9
CN(C)C(CNc1ncnc2sc3c(c12)CCCCC3)c1ccco1 (stereo unspecified)	-38*	1	.	1	0	.
C[C@@H]1CN([C@H](C)CO)C(=O)c2cccc(NC(=O)C3CCCCC3)c2O[C@@H]1CN(C)S(=O)(=O)c1ccccc1	0	9	13	0	0	-14

Screening results (PubChem BioAssay)
